Bioassay records as filed in PubChem.
Compounds with a hit are over-represented: about 1.9% of the library has one in this group of screens.
NPY-Y1 PAM-ag = potentiates or activates human NPY-Y1 receptor | 0.37% of 220,000 active | P25929 | NPY-Y1 expressing cells, potentiator/agonist activation | activation, % at 3.6 µM; in the data active = activation above about 33%, passing the limit was not always enough;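 note: cells stimulated with NPY at EC10 then isoproterenol at EC100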
NPY2 pot ag = human NPY-Y2 potentiation or agonism, primary screen; P49146; cells expressing NPY-Y2, potentiator/agonist read-out; activation, % at 3.6 µM; 0.45% of 220,000 active; AID 1359; in the data active = activation above about 27%;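 note: cells stimulated with NPY near EC25 plus isoproterenol at EC100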
Target sequence (P49146 whole entry, looked up): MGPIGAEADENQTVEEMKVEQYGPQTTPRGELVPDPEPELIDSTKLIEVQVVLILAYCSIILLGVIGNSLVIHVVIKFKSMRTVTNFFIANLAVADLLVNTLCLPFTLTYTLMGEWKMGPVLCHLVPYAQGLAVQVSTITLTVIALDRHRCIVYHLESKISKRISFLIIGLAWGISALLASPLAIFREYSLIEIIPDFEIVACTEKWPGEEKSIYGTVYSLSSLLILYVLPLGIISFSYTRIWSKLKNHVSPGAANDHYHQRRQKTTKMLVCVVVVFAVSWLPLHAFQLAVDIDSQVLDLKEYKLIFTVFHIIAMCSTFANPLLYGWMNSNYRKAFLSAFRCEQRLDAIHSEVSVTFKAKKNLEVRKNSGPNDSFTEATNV
NPY Y1 blocker = antagonists of human neuropeptide Y receptor Y1; P25929; HEK293-CNG Y1 cells, membrane potential fluorescence; NPY at EC95, then isoproterenol; inhibition, % at 3.6 µM; 1% of 200,000 active; AID 1040;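 active = inhibition above the campaign mean inhibition of all tested compounds plus 3 SD, cut at about 20% in these data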
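Assay system: HEK293 Y1/CNG channel cell line; Doses: single compound dose of 3.6 µM, 0.4% DMSO; Timing: dye 3 h, compound 60 min room temperature, stimulation 45 min; Technique: Membrane-potential fluorescent dye readout; Measure: % inhibition of NPY effect.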
NPY-Y2 antag = NPY-Y2 (human) receptor antagonism; P49146; NPY-Y2 expressing cells, antagonist mode; inhibition, % at 2.7 µM; 0.99% of 140,000 active; AID 793; in the data active = inhibition above about 17%
Numbers stand for hits; – = inactive; · = not tested or not shown.

SMILES	NPY-Y1 PAM-ag	NPY2 pot ag	NPY Y1 blocker	NPY-Y2 antag
COC(=O)Cc1c[nH]c2cccc(OCC(O)CN(Cc3ccc([N+](=O)[O-])cc3)C(C)(C)C)c12 (centres undefined)	106.7	102.6	–	–
CCN(CC(=O)Nc1ccc(N2CCOCC2)cc1)CC(=O)NC(C)(C)C	–	–	–	·
CCCCOC(=O)c1cc(C)nc2ccc(Br)cc12	101	31	–	–
CC(CCc1ccccc1)NC(=O)/C=C/c1ccccc1 (centres undefined)	–	–	–	–
COC(=O)N(NC(=O)C(O)(CCC(C)C)CCC(C)C)c1ccccc1	–	–	52	26
COc1ccc(CCN(Cc2cccs2)S(=O)(=O)c2ccc(S(=O)(=O)N3CCCCCC3)cc2)cc1OC	–	–	–	–
O=C(N/N=C/C=C\c1ccc([N+](=O)[O-])cc1)c1cccnc1	–	–	·	·
O=C(O)CC1(CC(=O)Nc2ccc3c(c2)C(=O)OC3)CCCCC1	–	–	·	·
O=C(O)CCC(=O)c1ccc2c(c1)OCCO2	–	–	29	18
Cc1ccc(OCCN2C(=O)C(=O)c3cc(C)ccc32)cc1	–	–	21	·
COc1ccc(CNC(=O)C(C#N)c2nc3ccccc3nc2N2CCN(C)CC2)cc1 (centres undefined)	–	–	–	18
Cc1c(C(=O)NCCSCc2cccc(C(F)(F)F)c2)cnn1-c1ccc(Cl)cc1	–	–	·	·
COc1ccc(Cn2nnnc2C(c2ccccc2Cl)N2CCN(C3CCCC3)CC2)cc1 (centres undefined)	–	–	28.2	20.0
CC(=O)Oc1ccc2c(c1)Oc1cc(OC(C)=O)ccc1C21OC(=O)c2ccccc21	–	–	32	79
c1ccc2c(N3CCCCC3)nc(N3CCOCC3)nc2c1	–	–	–	·
CC(=O)N1CCN(Cc2nc3cc(NC(=O)c4cccc(Br)c4)ccc3n2C)CC1	–	–	·	·
COCCCNC(=O)c1c(N)n(/N=C/c2cccs2)c2nc3ccccc3nc12	–	–	–	19
COc1ccc(/C=[N+](\[O-])C2N(c3ccccc3)C(=S)SC2(C)C)cc1OC (centres undefined)	–	–	·	·
CCOC(=O)CNC(=O)CSc1nnc(NC(=O)c2ccccc2Cl)s1	–	–	–	·
COc1ccccc1-c1noc(-c2ccccc2C(=O)Nc2ccccc2)n1	–	–	22.6	23.6
COc1ccc2nc(NC(=O)CN(c3ccc(C)cc3)S(=O)(=O)c3c(C)nn(C)c3C)sc2c1	55.1	44.8	–	–
CCOC(=O)CSc1nc2ccc(NC(C)=O)cc2s1	72	58	–	–
CCOC(=O)CSc1nc2ccc(NC(=O)CSc3nnnn3Cc3ccccc3)cc2s1	104	99	–	–
O=[N+]([O-])c1ccccc1OCC(O)CNC1CCCC1 (centres undefined)	112.3	103.9	·	·
CC(C)(C)C(=O)OCc1cn(-c2ccc(Cl)cc2)nn1	–	–	–	–
SMILES	NPY-Y1 PAM-ag	NPY2 pot ag	NPY Y1 blocker	NPY-Y2 antag
CCCOC(=O)c1ccc(NC(=O)c2ccccc2OC)cc1	–	–	21	·
O=C(O)c1ccccc1C(=O)NCCc1c(C(=O)O)[nH]c2ccc(F)cc12	–	–	·	·
C/C(=N\NC(=S)NCCc1ccccc1)c1ccc(Cl)cc1	–	–	–	–
Cc1ccc2c(c1)N(CC(=O)OC(CC(C)C)C(=O)NC1CCCC1)C(=O)CO2 (centres undefined)	–	–	32.6	21.3
CC(C(=O)Nc1cccc(S(=O)(=O)N2CCOCC2)c1)N1CCN(c2ccc(F)cc2)CC1 (centres undefined)	–	–	–	·
COc1cc2c(cc1OC)C(c1cccc([N+](=O)[O-])c1)N(C(=O)c1ccc(F)cc1)CC2 (centres undefined)	–	–	31.8	33.0
Cc1[nH]nc(-c2ccc(O)cc2O)c1-c1ccc(Cl)cc1	–	48.1	–	–
O=C(Nc1cccnc1)c1ccc(COc2ccccc2Cl)o1	–	–	–	–
Cc1ccc2nc(NC(=O)c3cc(-c4ccco4)nc4ccccc34)sc2c1	–	–	53.9	55.8
CC(=O)NNC(=O)c1csc(-c2csc(C)n2)n1	–	–	·	·
Cc1cc(-c2[nH]nc3c2C(c2ccsc2)C(C#N)=C(N)O3)c(C)s1 (centres undefined)	–	–	154	149
CCCN(CCC)S(=O)(=O)c1ccc(Cl)c([N+](=O)[O-])c1	76.6	77.1	–	·
S=c1[nH]nc(Cc2ccc(Cl)cc2)o1	–	–	·	·
COC(=O)C1C(c2ccccc2)C(C(=O)OCc2ccco2)C1c1ccccc1 (centres undefined)	–	–	37	37
Cc1cccc(-n2c(SCC(N)=O)nc3c(c2=O)C2(CCCC2)Cc2ccccc2-3)c1	48	39	–	–
CC1CCC(C(C)C)C(OC(=O)Cn2c(-c3ccc(F)cc3)[n+](C)c3ccccc32)C1 (centres undefined)	–	–	61.5	46.2
COc1ccc(-c2cc(C(=O)Nc3nc4c(C)cccc4s3)c3ccccc3n2)cc1OC	–	–	47.1	44.6
O=c1cc(CSc2nnc(COc3cccc4ccccc34)o2)c2ccccc2[nH]1	–	–	·	·
CCC(Oc1nc2ccccc2nc1-c1ccccc1NC(C)=O)C(=O)c1ccccc1 (centres undefined)	–	–	32.9	19.7
CCOC1OC(=O)C(Cl)=C1Nc1cc(C)ccc1C (centres undefined)	–	–	–	·
O=C(CSc1nc2ccccc2s1)NCCOc1ccccc1	–	–	–	–
CCOc1cc(N2CCOCC2)c(OCC)cc1NC(C)C(=O)N1CCC(C)CC1 (centres undefined)	–	–	–	–
COc1ccccc1N1CC(C)(C)C(=O)N(C(=O)c2c(F)cccc2Cl)C1=S	–	–	·	·
CCOc1ccc(/C=C/[N+](=O)[O-])c2ccccc12	–	–	32.1	27.4
CCOc1cccc(-c2nc(C(N)=O)c3[nH]c(=O)n(-c4cccc(Cl)c4)c3n2)c1O	–	–	–	–
SMILES	NPY-Y1 PAM-ag	NPY2 pot ag	NPY Y1 blocker	NPY-Y2 antag
CCSc1nnc(NC(=O)COc2ccc(Cl)cc2)s1	–	–	–	·
Cc1cc(C)n(-c2ccc(C(=O)OCC(=O)Nc3ccc(Cl)cc3[N+](=O)[O-])cc2)n1	–	–	–	–
O=C(/C=C/c1ccc(S(=O)(=O)N2CCOCC2)cc1)NCCCn1ccnc1	–	–	–	·
O=C1c2ccccc2C(=O)c2c(Nc3ccc(CCO)cc3)ccc(O)c21	121	117	·	·
C=CCN(CC=C)C(=O)C(=O)c1ccn(-c2c(C)csc2C(=O)OC)c1	–	–	–	·
CCC(=O)N(CCC(c1ccccc1)c1ccco1)Cc1cccs1 (centres undefined)	–	–	27.4	22.4
CCOc1ccccc1C(=O)N1CCN(c2cccc(Cl)c2)CC1	–	–	29.9	17.4
CCC(c1nnnn1Cc1ccco1)N1CCN(c2cc(Cl)ccc2C)CC1 (centres undefined)	–	–	27.3	27.6
C/C(=N\Nc1nc2ccccc2[nH]1)c1ccc2c(c1)OCCO2	–	–	–	·
N=c1c2c(-c3ccccc3)c(-c3ccccc3)n(Cc3ccccc3)c2ncn1CCO	–	–	61	63
Fc1cccc(Cc2noc(CN3CCSCC3)n2)c1	–	–	–	·
CN(C)S(=O)(=O)c1ccc2nc(NC(=O)c3cccnc3)sc2c1	–	–	–	–
CN(C)c1nc(NCc2ccccc2)nc(SCC(=O)Nc2ccccc2)n1	–	–	–	–
CC1=NCCN1CCNC(=O)Nc1ccc(C(C)(C)C)cc1	–	–	·	·
COc1cccc(S(=O)(=O)NCc2ccc(C(=O)Nc3ccc(Cl)c(Cl)c3)cc2)c1	44.0	–	–	–
Cc1ccc(-n2c(C)cc(/C=N/NC(=O)Cn3c4ccccc4c(=O)c4ccccc43)c2C)cc1	60.9	55.5	–	–
CC(C)CCC(O)(CCC(C)C)C(=O)NNc1ccccc1	–	–	–	–
CC(C)c1ccc(-c2nnn(CCC#N)n2)cc1	–	–	–	·
